Experimental data pooled from the literature.
Target: MAP kinase-interacting serine/threonine-protein kinase 2 (MKNK2, Homo sapiens, UniProt Q9HBH9)

CCCCC(=O)Nc1ccc(-c2ccc3ncn(CCC)c(=O)c3c2)cn1 — remaining binding (binding; competition with immobilised ligand; 0.5 µM): 100%
CC(C)S(=O)(=O)c1ccc2nccc(Nc3ccc4sc(C5CCCC5)nc4c3)c2c1 — activity vs control (enzyme activity; inhibitor; 1 µM): 101%
COc1ccc2oc(-c3ccc4nc(N)oc4c3)c/c(=N\c3ccccc3NC(=O)CCN)c2c1 — remaining binding (binding; 1 µM): 93%
N#Cc1ccc(NC(=O)Nc2ccccc2)cc1 — remaining binding (cell-free assay; competition with immobilised ligand; 25 µM): 46%
Cc1ccc(NC(=O)c2ccnc(C(F)(F)F)c2)cc1-c1cc(OCCO)nc(N2CCOCC2)c1 — remaining binding (binding; competition with immobilised ligand; 1 µM): 79%
C=CC(=O)N1CCC([C@@H]2CCNc3c(C(N)=O)c(-c4ccc(Oc5ccccc5)cc4)nn32)CC1 — inhibition (enzyme activity; inhibitor; 1 µM): 22%
C1=C/COCc2cc(ccc2OCCN2CCCC2)Nc2nccc(n2)-c2cccc(c2)COC/1 — remaining binding (binding; 0.1 µM): 59%
CO[C@@H]1[C@H](N(C)C(=O)c2ccccc2)C[C@H]2O[C@]1(C)n1c3ccccc3c3c4c(c5c6ccccc6n2c5c31)C(=O)NC4 — inhibition (enzyme activity; inhibitor; 1 µM): 30%
CN1CCN(C(=O)c2ccc(NC(=O)Nc3ccc(N(C)c4ccnc(Nc5ccc(CS(C)(=O)=O)cc5)n4)cc3)cc2)CC1 — remaining binding (binding; competition with immobilised ligand; 1 µM): 4.2%
